Experimental data: ChEMBL document CHEMBL1165950, “Design and synthesis of new potent anticancer pyrazoles with high FLT3 kinase inhibitory selectivity” (Bioorg Med Chem, 2010)

Assays:
Format in all cases: functional
UACC-62 = assay: Cytotoxicity against human UACC62 cells assessed as cell growth at 0.01 uM after 48 hrs by sulforhodamine B assay; conditions: UACC-62, 48 h, read-out: Activity
BT-549 = assay: Cytotoxicity against human BT549 cells assessed as cell growth at 100 nM after 48 hrs by sulforhodamine B assay; conditions: BT-549, 48 h, read-out: Activity
In short: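 NCI-60 five-dose screen. Cells were grown in RPMI 1640 with 5% FBS and 2 mM L-glutamine, plated at 5000–40,000 cells/well and preincubated for 24 h. Time-zero plates were TCA-fixed. DMSO-solubilized drug was added at five concentrations (10-fold or ½-log serial dilutions) for 48 h at 37 °C, 5% CO2. Cells were TCA-fixed, stained with 0.4% SRB and read at 515 nm. Percent growth used time-zero, control and test absorbances.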

K562 = assay: Cytotoxicity against human K562 cells assessed as cell growth at 10 uM after 48 hrs by sulforhodamine B assay; conditions: K562, 48 h, read-out: Activity
M14 = assay: Cytotoxicity against human M14 cells assessed as cell growth at 100 nM after 48 hrs by sulforhodamine B assay; conditions: M14, 48 h, read-out: Activity
MOLT-4 = assay: Cytotoxicity against human MOLT4 cells assessed as cell growth at 1 uM after 48 hrs by sulforhodamine B assay; conditions: MOLT-4, 48 h, read-out: Activity
MDA-MB-468 = assay: Growth inhibition of human MDA-MB-468 cells after 48 hrs by sulforhodamine B assay; conditions: MDA-MB-468, 48 h
In short: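 NCI 60-cell screen, five-dose mode. Cells grown in RPMI 1640 with 5% FBS and 2 mM L-glutamine and plated at 5000-40,000 cells/well according to doubling time. After 24 h preincubation, a Tz plate was TCA-fixed. Five concentrations (10-fold or 1/2 log dilutions) were applied for 48 h at 37 °C. SRB staining read at 515 nm. IC50 taken from [(Ti-Tz)/(C-Tz)]×100 = 50.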

UO-31 = assay: Cytotoxicity against human UO31 cells assessed as cell growth at 0.01 uM after 48 hrs by sulforhodamine B assay; conditions: UO-31, 48 h, read-out: Activity
PC-3 = assay: Cytotoxicity against human PC3 cells assessed as cell growth at 1 uM after 48 hrs by sulforhodamine B assay; conditions: PC-3, 48 h, read-out: Activity
Malme-3M = assay: Cytotoxicity against human MALME-3M cells assessed as cell growth at 100 nM after 48 hrs by sulforhodamine B assay; conditions: read-out: Activity
MDA-MB-435 = assay: Cytotoxicity against human MDA-MB-435 cells assessed as cell growth at 10 uM after 48 hrs by sulforhodamine B assay; conditions: MDA-MB-435, 48 h, read-out: Activity
HL-60(TB) = assay: Cytotoxicity against human HL-60(TB) cells assessed as cell growth at 100 nM after 48 hrs by sulforhodamine B assay; conditions: HL-60, 48 h, read-out: Activity
In short: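 NCI 60-cell panel. Cells are grown in RPMI 1640 with 5% FBS and 2 mM L-glutamine, seeded at 5000–40,000 cells/well according to doubling time, and preincubated 24 h. Time-zero plates are TCA-fixed. Compound from DMSO stock is given at five 10-fold or 1/2-log concentrations for 48 h at 37 °C, 5% CO2. Suspension cells are fixed with 80% TCA (final 16%) and SRB-stained, with absorbance at 515 nm. Percent growth is derived from Tz, control and test readings.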

IGROV-1 = assay: Cytotoxicity against human IGROV1 cells assessed as cell growth at 0.01 uM after 48 hrs by sulforhodamine B assay; conditions: IGROV-1, 48 h, read-out: Activity
SF-295 = assay: Cytotoxicity against human SF295 cells assessed as cell growth at 0.01 uM after 48 hrs by sulforhodamine B assay; conditions: SF-295, 48 h, read-out: Activity
SK-MEL-5 [1] = assay: Cytotoxicity against human SK-MEL-5 cells assessed as cell growth at 100 nM after 48 hrs by sulforhodamine B assay; conditions: SK-MEL-5, 48 h, read-out: Activity
CAKI-1 = assay: Cytotoxicity against human Caki1 cells assessed as cell growth at 100 nM after 48 hrs by sulforhodamine B assay; conditions: CAKI-1, 48 h, read-out: Activity
786-0 = assay: Cytotoxicity against human 786-0 cells assessed as cell growth at 10 uM; conditions: read-out: Activity
In short: (§1)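 Single-dose NCI-60 screen at 10 µM. Cells were grown in RPMI 1640 with 5% FBS and 2 mM L-glutamine, then treated for 48 h at 37 °C. Protein was measured by SRB staining with absorbance at 515 nm. Percentage growth was recorded, and inhibition percentage was calculated as 100 minus growth percentage.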

[2] = Growth inhibition of human NCI60 cells at 10 uM after 48 hrs by sulforhodamine B assay relative to control; conditions: NCI60, 48 h, read-out: GI
In short: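 Single-dose NCI screen at 10 µM across the 60-line panel, 48 h exposure at 37 °C after a 24 h preincubation. Adherent cells were fixed with cold TCA and stained with 0.4% SRB, and absorbance was read at 515 nm. Inhibition % was taken as 100 minus growth %, and the mean across all lines was reported.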

UACC-257 = assay: Cytotoxicity against human UACC257 cells assessed as cell growth at 1 uM after 48 hrs by sulforhodamine B assay; conditions: UACC-257, 48 h, read-out: Activity
HOP-62 = assay: Cytotoxicity against human HOP62 cells assessed as cell growth at 10 uM; conditions: read-out: Activity; in short: as §1
OVCAR-5 = assay: Cytotoxicity against human OVCAR5 cells assessed as cell growth at 0.01 uM after 48 hrs by sulforhodamine B assay; conditions: OVCAR-5, 48 h, read-out: Activity
SF-539 = assay: Cytotoxicity against human SF539 cells assessed as cell growth at 10 uM after 48 hrs by sulforhodamine B assay; conditions: SF-539, 48 h, read-out: Activity
CCRF-CEM = assay: Growth inhibition of human CCRF-CEM cells after 48 hrs by sulforhodamine B assay
In short: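 NCI five-dose SRB assay in RPMI 1640 with 5% FBS and 2 mM L-glutamine. Cells were preincubated 24 h, then exposed 48 h at 37 °C to five concentrations (10-fold or half-log serial dilutions from DMSO stocks). TCA fixation, SRB staining, and absorbance at 515 nm followed. IC50 was taken where [(Ti−Tz)/(C−Tz)]×100 = 50, with Tz as time-zero cell density.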

SK-MEL-5 [3] = assay: Cytotoxicity against human SK-MEL-5 cells assessed as cell growth at 10 uM; conditions: read-out: Activity
In short: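 NCI-60 screen: cells grown in RPMI 1640 with 5% FBS and 2 mM L-glutamine, plated at 5000–40,000 cells/well according to doubling time, and preincubated 24 h at 37 °C, 5% CO2. The single 10 µM dose (DMSO stock) was added, then incubated 48 h. Cells were TCA-fixed and stained with 0.4% SRB, read at 515 nm, and growth % calculated against time-zero and control plates.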

Cc1cc(O)cc(-c2nn(CC#N)cc2-c2ccnc(-c3ccc(Oc4ccccc4)cc3)c2)c1
growth at 0.01 µM (UACC-62): 84% | growth at 0.1 µM (BT-549): 84% | growth at 10 µM (K562): -2% | growth at 0.1 µM (M14): 94% | growth at 1 µM (MOLT-4): -16% | GI50 (MDA-MB-468): 1.79 µM | LC50 (concentration giving 50% net cell kill) (MDA-MB-468): 8.28 µM | TGI (MDA-MB-468): 3.85 µM | growth at 0.01 µM (UO-31): 85% | growth at 1 µM (PC-3): -12% | growth at 0.1 µM (Malme-3M): 93% | growth at 10 µM (MDA-MB-435): -59% | growth at 0.1 µM (HL-60(TB)): 92% | growth at 0.01 µM (IGROV-1): 83% | growth at 0.01 µM (SF-295): 94% | growth at 0.1 µM (SK-MEL-5 [1]): 94% | growth at 0.1 µM (CAKI-1): 75% | growth at 10 µM (786-0): 58.1% | inhibition of growth at 10 µM [2]: 46.6% | growth at 1 µM (UACC-257): -7% | growth at 10 µM (HOP-62): 99.3% | growth at 0.01 µM (OVCAR-5): 72% | growth at 10 µM (SF-539): -85% | GI50 (CCRF-CEM): 2.85 µM | LC50 (CCRF-CEM): > 100 µM | TGI (CCRF-CEM): > 100 µM | growth at 10 µM (SK-MEL-5 [3]): 64.3%

COc1cc(C)cc(-c2nn(CC#N)cc2-c2ccnc(-c3ccc(N(C)C)cc3)c2)c1
growth at 0.01 µM (UACC-62): 86% | growth at 0.1 µM (BT-549): 66% | growth at 10 µM (K562): 3% | growth at 0.1 µM (M14): -12% | growth at 1 µM (MOLT-4): 13% | GI50 (MDA-MB-468): 0.181 µM | LC50 (concentration giving 50% net cell kill) (MDA-MB-468): 7.24 µM | TGI (MDA-MB-468): 0.635 µM | growth at 0.01 µM (UO-31): 92% | growth at 1 µM (PC-3): 17% | growth at 0.1 µM (Malme-3M): 46% | growth at 10 µM (MDA-MB-435): -2% | growth at 0.1 µM (HL-60(TB)): -3% | growth at 0.01 µM (IGROV-1): 101% | growth at 0.01 µM (SF-295): 94% | growth at 0.1 µM (SK-MEL-5 [1]): -22% | growth at 0.1 µM (CAKI-1): 14% | growth at 10 µM (786-0): 5.8% | inhibition of growth at 10 µM [2]: 92.3% | growth at 1 µM (UACC-257): 48% | growth at 10 µM (HOP-62): 18.9% | growth at 0.01 µM (OVCAR-5): 93% | growth at 10 µM (SF-539): -38% | GI50 (CCRF-CEM): 0.454 µM | LC50 (CCRF-CEM): > 100 µM | TGI (CCRF-CEM): > 100 µM | growth at 10 µM (SK-MEL-5 [3]): 2.26%

COc1cc(C)cc(-c2c(-c3ccnc(-c4ccc(C(C)=O)cc4)c3)cnn2CC#N)c1
growth at 0.01 µM (UACC-62): 88% | growth at 0.1 µM (BT-549): 82% | growth at 10 µM (K562): 15% | growth at 0.1 µM (M14): 79% | growth at 1 µM (MOLT-4): 7% | GI50 (MDA-MB-468): 1.43 µM | LC50 (concentration giving 50% net cell kill) (MDA-MB-468): 2.13 µM | TGI (MDA-MB-468): 3.87 µM | growth at 0.01 µM (UO-31): 87% | growth at 1 µM (PC-3): 24% | growth at 0.1 µM (Malme-3M): 97% | growth at 10 µM (MDA-MB-435): 16% | growth at 0.1 µM (HL-60(TB)): 88% | growth at 0.01 µM (IGROV-1): 94% | growth at 0.01 µM (SF-295): 98% | growth at 0.1 µM (SK-MEL-5 [1]): 85% | growth at 0.1 µM (CAKI-1): 86% | growth at 10 µM (786-0): 67.2% | inhibition of growth at 10 µM [2]: 33.4% | growth at 1 µM (UACC-257): 38% | growth at 10 µM (HOP-62): 78.1% | growth at 0.01 µM (OVCAR-5): 70% | growth at 10 µM (SF-539): -34% | GI50 (CCRF-CEM): 2.97 µM | LC50 (CCRF-CEM): > 100 µM | TGI (CCRF-CEM): > 100 µM | growth at 10 µM (SK-MEL-5 [3]): 49.2%
